Measured values taken from article PMC4358770 (Journal of medicinal chemistry, 2010).

How the values were obtained:
[1] = target: calf intestine alkaline phosphatase (Bos taurus, UniProt P19111); experiment: Hydrolysis by alkaline phosphatase; details: 0.2 mg analogue/77.5 μL, 12.5 units of AP, 37 °C, 3 h
alkaline phosphatase = alkaline phosphatase (Bos taurus, UniProt P19111); experiment: Hydrolysis by alkaline phosphatase; details: bovine, calf intestine alkaline phosphatase, pH 9.8
NTPDase3 = target: T1, NTPDase3 (Homo sapiens, UniProt O75355); experiment: NTPDase3 hydrolysis assay; type: in vitro ADME; details: 100 μM ATP (100% reference)
T1 sequence (O75355 1-529): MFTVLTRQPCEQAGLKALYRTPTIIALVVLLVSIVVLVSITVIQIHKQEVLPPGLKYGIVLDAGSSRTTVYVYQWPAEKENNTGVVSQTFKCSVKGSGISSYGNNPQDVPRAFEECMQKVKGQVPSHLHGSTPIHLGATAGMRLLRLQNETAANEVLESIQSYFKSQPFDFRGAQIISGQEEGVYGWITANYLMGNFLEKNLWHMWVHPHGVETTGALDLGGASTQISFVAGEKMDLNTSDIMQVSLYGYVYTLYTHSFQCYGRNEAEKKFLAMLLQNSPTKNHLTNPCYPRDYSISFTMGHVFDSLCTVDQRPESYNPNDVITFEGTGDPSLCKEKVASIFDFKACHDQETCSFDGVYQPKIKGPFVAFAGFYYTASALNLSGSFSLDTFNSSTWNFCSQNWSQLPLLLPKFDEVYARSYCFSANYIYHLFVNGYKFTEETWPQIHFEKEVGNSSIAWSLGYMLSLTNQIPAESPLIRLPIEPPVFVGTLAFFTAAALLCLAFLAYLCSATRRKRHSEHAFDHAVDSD
Method in brief: (§1)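 Enzymes were transiently expressed in COS-7 cells. Crude protein extracts were made by sonication, 300g clearing at 4 °C and storage at −80 °C, with protein measured by Bradford. Extract was preincubated 3 min at 37 °C in Tris-Ringer buffer, pH 7.4. […] Activity of untransfected-cell extract was subtracted.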

NTPDase2 = target: T2, NTPDase2 (Homo sapiens, UniProt Q9Y5L3); experiment: NTPDase2 hydrolysis assay; type: in vitro ADME; details: 100 μM ATP (100% reference)
T2 sequence (Q9Y5L3 1-495): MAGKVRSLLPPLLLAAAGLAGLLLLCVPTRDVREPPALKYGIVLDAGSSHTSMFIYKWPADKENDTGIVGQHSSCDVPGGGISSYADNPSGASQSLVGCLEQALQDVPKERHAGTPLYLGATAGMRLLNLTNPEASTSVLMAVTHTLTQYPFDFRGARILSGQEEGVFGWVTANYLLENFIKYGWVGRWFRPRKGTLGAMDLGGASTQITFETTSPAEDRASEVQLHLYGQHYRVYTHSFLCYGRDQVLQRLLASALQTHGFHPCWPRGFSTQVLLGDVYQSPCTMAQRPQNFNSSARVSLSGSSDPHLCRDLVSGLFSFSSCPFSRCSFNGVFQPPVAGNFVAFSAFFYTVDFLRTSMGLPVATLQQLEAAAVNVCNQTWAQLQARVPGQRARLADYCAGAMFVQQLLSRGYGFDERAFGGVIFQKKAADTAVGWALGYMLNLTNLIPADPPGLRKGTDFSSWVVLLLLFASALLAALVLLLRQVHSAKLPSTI
Method in brief: as §1

[2] = cited from earlier work
human NPP1 = target: T3, human NPP1 (Homo sapiens, UniProt P22413); experiment: NPP1 hydrolysis assay; type: in vitro ADME; details: 100 μM ATP (100% reference)
T3 sequence (P22413 1-925): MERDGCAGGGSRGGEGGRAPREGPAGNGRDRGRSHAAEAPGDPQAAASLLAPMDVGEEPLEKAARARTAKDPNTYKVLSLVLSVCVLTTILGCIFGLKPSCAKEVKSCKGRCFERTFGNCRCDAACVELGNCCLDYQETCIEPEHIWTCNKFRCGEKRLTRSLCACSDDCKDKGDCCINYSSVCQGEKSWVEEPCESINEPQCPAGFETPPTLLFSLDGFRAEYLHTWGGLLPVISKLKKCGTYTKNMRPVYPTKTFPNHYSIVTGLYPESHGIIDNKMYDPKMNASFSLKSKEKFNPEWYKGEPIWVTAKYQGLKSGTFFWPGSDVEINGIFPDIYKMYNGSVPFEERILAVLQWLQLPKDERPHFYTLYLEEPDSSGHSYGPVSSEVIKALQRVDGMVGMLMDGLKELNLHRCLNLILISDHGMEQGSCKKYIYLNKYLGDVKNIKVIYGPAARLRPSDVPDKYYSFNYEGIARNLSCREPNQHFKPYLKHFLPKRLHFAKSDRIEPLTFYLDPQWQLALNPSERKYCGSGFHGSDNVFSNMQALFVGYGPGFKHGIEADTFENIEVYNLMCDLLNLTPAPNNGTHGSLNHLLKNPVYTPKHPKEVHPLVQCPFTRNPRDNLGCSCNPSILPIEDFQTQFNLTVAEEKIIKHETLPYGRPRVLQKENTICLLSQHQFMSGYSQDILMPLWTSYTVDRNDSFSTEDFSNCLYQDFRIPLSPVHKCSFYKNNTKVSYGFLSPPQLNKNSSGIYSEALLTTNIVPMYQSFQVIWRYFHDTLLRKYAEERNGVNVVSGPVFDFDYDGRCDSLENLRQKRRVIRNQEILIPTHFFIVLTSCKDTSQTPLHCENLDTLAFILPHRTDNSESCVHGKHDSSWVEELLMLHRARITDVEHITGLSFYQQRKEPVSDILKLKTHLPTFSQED

NTPDase8 = target: T4, NTPDase8 (Homo sapiens, UniProt Q5MY95); experiment: NTPDase8 hydrolysis assay; type: in vitro ADME; details: 100 μM ATP (100% reference)
T4 sequence (Q5MY95 1-495): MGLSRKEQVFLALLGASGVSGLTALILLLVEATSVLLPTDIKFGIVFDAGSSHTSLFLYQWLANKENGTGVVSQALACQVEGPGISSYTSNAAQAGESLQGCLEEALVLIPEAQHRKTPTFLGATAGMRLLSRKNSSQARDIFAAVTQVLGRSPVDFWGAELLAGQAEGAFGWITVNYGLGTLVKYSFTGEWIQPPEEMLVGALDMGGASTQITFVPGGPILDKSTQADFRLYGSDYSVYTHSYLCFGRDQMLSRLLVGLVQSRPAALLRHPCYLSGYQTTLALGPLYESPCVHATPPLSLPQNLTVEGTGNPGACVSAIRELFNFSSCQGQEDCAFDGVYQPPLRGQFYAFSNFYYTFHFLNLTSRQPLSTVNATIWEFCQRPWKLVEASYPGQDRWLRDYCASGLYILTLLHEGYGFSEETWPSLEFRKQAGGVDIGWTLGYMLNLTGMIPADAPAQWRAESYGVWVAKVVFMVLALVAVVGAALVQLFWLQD
Method in brief: as §1

Chain of calf intestine alkaline phosphatase (P19111 20-533): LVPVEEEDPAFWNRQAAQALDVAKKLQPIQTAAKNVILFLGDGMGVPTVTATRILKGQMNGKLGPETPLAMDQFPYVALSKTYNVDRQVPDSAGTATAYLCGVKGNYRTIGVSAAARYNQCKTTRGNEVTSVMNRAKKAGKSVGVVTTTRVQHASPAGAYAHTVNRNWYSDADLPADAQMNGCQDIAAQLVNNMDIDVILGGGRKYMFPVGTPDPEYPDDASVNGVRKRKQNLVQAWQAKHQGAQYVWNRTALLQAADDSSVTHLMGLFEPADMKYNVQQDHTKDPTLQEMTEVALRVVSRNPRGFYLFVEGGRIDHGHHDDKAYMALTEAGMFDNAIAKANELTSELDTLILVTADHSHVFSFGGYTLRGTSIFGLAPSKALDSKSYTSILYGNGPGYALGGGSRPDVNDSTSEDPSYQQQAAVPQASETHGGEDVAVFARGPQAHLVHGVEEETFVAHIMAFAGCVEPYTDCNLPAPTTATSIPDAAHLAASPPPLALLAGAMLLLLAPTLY
Chain of alkaline phosphatase (P19111 20-533): as above

## Nc1ncnc2c1ncn2[C@@H]1O[C@H](COP(=O)(O)OP(=O)(O)OP(=O)(O)O)[C@@H](O)[C@H]1O [ATP]
[1]
  degradation by alkaline phosphatase after 3 h: 96%
Alkaline phosphatase
  half-life at 2.58 mg/mL: 1.4 h
NTPDase3
  hydrolysis rate by NTPDase3: 533 ± 42 nmol Pi·min^−1·mg protein^−1
NTPDase2
  hydrolysis rate by NTPDase2: 1006 ± 60 nmol Pi·min^−1·mg protein^−1
[2]
  t1/2 in human blood serum: 3.6 h
Human NPP1
  hydrolysis rate by NPP1: 619 nmol nucl·min^−1·mg protein^−1
NTPDase8
  hydrolysis rate by NTPDase8: 229 ± 20 nmol Pi·min^−1·mg protein^−1
